From ChEMBL document CHEMBL1125712 (J Med Chem, 1991) come the findings set out here.

The subject of data set [1] is Rattus norvegicus. Put plainly: Compound was evaluated for the ED50(chronic) in male Sprague-Dawley rats(n=5) treated with streptozotocin (85 mg/kg intravenously). The conditions noted are these: oral.
For data set [2], the species on record is Rattus norvegicus. The data set is described as follows: Compound was tested for the inhibition of sorbitol accumulation in washed rat erythrocytes.
The nature of data set [3]: Compound was evaluated for the apparent pKa (dioxane/water) the ratio 2:1. It counts as physicochemical. The conditions noted are these: dioxane/water 2:1.
Data set [4] has as its target T1, Aldo-keto reductase family 1 member B1 (Rattus norvegicus, UniProt P07943). The data set is described as follows: Compound was tested for the inhibition of the rat lens aldose reductase using the substrate as glyceraldehyde.
Data set [5] has as its system Rattus norvegicus. The data set is described as follows: Compound was evaluated for the ED50(acute) in male Sprague-Dawley rats(n=4) treated with streptozotocin (85 mg/kg intravenously). It counts as functional. The gist of the method: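 Streptozotocin-diabetic rats (85 mg/kg iv) dosed by oral gavage, aqueous suspension or solution, at 4, 7 and 24 h. Killed at 27 h. […] ED50 from log linear regression.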

Data set [6] in a line: Partition coefficient (logP). The conditions noted are these: octanol/water. It counts as physicochemical.
A short description of data set [7]: Compound was evaluated for the partition coefficient (octanol/pH 7.4 buffer). It counts as physicochemical. In outline:
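Partition measured between n-octanol and pH 7.4 buffer.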

Data set [8] is described as follows: Compound was evaluated for the apparent pKa (dioxane/water) in the ratio 1:1. It counts as physicochemical. The conditions noted are these: dioxane/water 1:1.
Data set [9] addresses T1, Aldo-keto reductase family 1 member B1. Put plainly: Compound was tested for the inhibition of the rat lens aldose reductase using the substrate as glucose.
The test system of data set [10] is aldose reductase (Rattus norvegicus). Put plainly: In vivo inhibition of sorbitol accumulation in the rat following 10 mg/kg p.o. administration. The conditions noted are these: at 10 mg/kg.
Data set [11] relates to Rattus norvegicus. Put plainly: Compound was evaluated for the ED50(chronic) in male Sprague-Dawley rats(n=5) treated with streptozotocin (85 mg/kg intravenously). The conditions noted are these: oral. The source holds these as a separate data set.
Data set [12] addresses T2, Aldo-keto reductase family 1 member B1 (Homo sapiens, UniProt P15121). Put plainly: Inhibition of aldose reductase (aldo-keto reductase, AKR1B1) isolated from human placenta.
Data set [13] is filed under the species Homo sapiens. Put plainly: Compound was tested for the inhibition of sorbitol accumulation in washed human erythrocytes. It counts as functional.
For data set [14], the species on record is Rattus norvegicus. The data set is described as follows: animal or person. It counts as functional.
Data set [15] deals with T2, Aldo-keto reductase family 1 member B1. Put plainly: Compound was evaluated for its ability to inhibit the aldose reductase isolated from human placentae; Inactive at 10E-4 M.
Data set [16] in a line: Compound was evaluated for the apparent pKa (dioxane/water)the ratio 2:1. It counts as physicochemical. The conditions noted are these: dioxane/water 2:1.
In data set [17] the test system is Rattus norvegicus. Put plainly: Compound was evaluated in vivo for the inhibition of sorbitol accumulation administered orally at a dose of 0.25 mg/kg. It counts as functional. The conditions noted are these: route oral.
For data set [18], the system named is Rattus norvegicus. The data set is described as follows: Compound was evaluated in vivo for the inhibition of sorbitol accumulation administered orally at a dose of 5 mg/kg. It counts as functional. The conditions noted are these: route oral.
The test system of data set [19] is Rattus norvegicus. The data set is described as follows: Compound was evaluated in vivo for the inhibition of sorbitol accumulation administered orally at a dose of 5 mg/kg; Not significant. On the set-up: dose 5 mg/kg. It counts as functional, organism-based.

In general, ED50 refers to the dose that gives a 50% effect, or the effect in half of the subjects. The low end stands for greater potency, the high end for weaker potency. The IC50 is the concentration that gives 50% inhibition. Low values mean higher potency, high ones lower potency. One may read the pKa as the negative logarithm of the acid dissociation constant. As usually defined, the logP is a log measure of how a compound divides between an organic and an aqueous phase. A high value points to a more lipophilic compound. The logD is lipophilicity at a set pH, counting ionised and neutral species. A word on the inhibition: it is the relative decrease from the control value, in per cent. As a reminder, the inhibition in vivo is how much of the control response was suppressed. Low values mean a response near the control, high ones a response far below the control.

Calls of active or inactive are those of the source. No cut-off for these calls is given here.

In the case of `O=C(O)Cc1nn(Cc2nc3cc(C(F)(F)F)ccc3s2)c(=O)c2ccccc12` [ZOPOLRESTAT], the figures for the ED50 in [1] and in [5] (iv) were 2 mg/kg and 3.6 mg/kg, respectively. Moreover, the IC50 is 220 nM in [2], 41 nM in [4] and 10 nM in data set [9]. Moreover, the pKa in [3] is 6.38; in [8], 5.46. This compound also returned a logP in [6] of 3.43. This compound gave a pH-dependent lipophilicity (logD) in data set [7] of 0.55.

Compound `O=C(O)Cc1nn(Cc2nc3cc(F)cc(F)c3s2)c(=O)c2ccccc12` had an inhibition in data set [10] of 80%. For the same compound, the pKa in data set [3] is 6.38; in [8], 5.47. For the same compound, the ED50 was determined as 3.2 mg/kg in data set [5] (oral) and 4 mg/kg in data set [11]. The logP in data set [6] was 3.01. In data set [7], this compound gave a logD of 0.05. This compound also showed an IC50 in data set [12] of 6.3 nM.

`COc1ccc2c(C(=S)N(C)CC(=O)O)cccc2c1C(F)(F)F` [TOLRESTAT]: in [11], the ED50 was found to be 26 mg/kg. For the same compound, half-maximal inhibition in data set [13] (IC50) was put at 15 nM.

`O=C(O)Cc1nn(Cc2nc3cc(Cl)cc(Cl)c3s2)c(=O)c2ccccc12`: the inhibition in data set [10] came out at 73%. Further, the values for the ED50 in [5] (oral) and in data set [11] were 3.5 mg/kg and 2.8 mg/kg, respectively. Moreover, it took 4 nM to reach half-maximal inhibition in data set [12] (IC50).

`O=C(O)c1nnc(O)c2ccccc12`: the pKa was found to be 6.35 in data set [3] and 5.49 in data set [8]. Besides, the logP in data set [6] came to 2.42.

`O=C(O)Cc1nn(Cc2nc3ccccc3s2)c(=O)c2ccccc12`: the inhibition in vivo at 25 mg/kg in [14] (dose 25 mg/kg, route oral) is 67%. The ED50 in data set [5] (oral) stood at 18.5 mg/kg. Moreover, in data set [12], the half-maximal inhibitory concentration (IC50) is 19 nM.

The compound `O=C(O)Cc1nn(Cc2nc3ccc(Cl)cc3s2)c(=O)c2ccccc12` registered an inhibition in vivo at 25 mg/kg in [14] (dose 25 mg/kg, route oral) of 61%. It took 76 nM to reach half-maximal inhibition in [12] (IC50).

As for `CN1C(C(=O)Nc2nccs2)=C(O)c2ccccc2S1(=O)=O` [SUDOXICAM], the IC50 entry in [15] is given as “Not Active”.

In the case of `O=C(O)Cc1nn(Cc2nc3cc(Br)ccc3s2)c(=O)c2ccccc12`, the 50% effective dose (ED50) was 4.9 mg/kg in data set [1] and 5.6 mg/kg in [5] (iv). In addition, in [16], the pKa was found to be 6.35. The logP in data set [6] was 3.35. This compound also returned an IC50 in data set [12] of 3.1 nM.

The compound `O=C1NC(=O)[C@@]2(CCOc3ccc(F)cc32)N1` [SORBINIL] yielded an ED50 in data set [11] of 0.8 mg/kg. In addition, in data set [17], the inhibition in vivo at 0.25 mg/kg was 40.1%.

On to `O=C(O)Cc1nn(Cc2nc3cc(F)ccc3s2)c(=O)c2ccccc12`, for which the 50% effective dose (ED50) in data set [1] and in data set [5] (iv) was 5.3 mg/kg throughout. In addition, the results for the pKa in data set [3] and in data set [8] were 6.35 and 5.49, respectively. In data set [6], the logP was determined as 2.42. Moreover, in [7], the log distribution coefficient (logD) is -0.3. Also, the IC50 in data set [12] is 6.9 nM. The same compound yielded an inhibition in vivo at 5 mg/kg in data set [18] of 60%.

In data set [14] (po), `Cc1cc(C)c2sc(Cn3nc(CC(=O)O)c4ccccc4c3=O)nc2c1` had an inhibition in vivo at 25 mg/kg of 39%. For the same compound, the half-maximal inhibitory concentration (IC50) in data set [12] was 5.9 nM.

For the compound `CC(C)c1ccc2c(CC(=O)O)nn(Cc3nc4ccccc4s3)c(=O)c2c1`, half-maximal inhibition in data set [12] (IC50) was put at 110 nM. The inhibition entry in data set [19] is “inactive”.

Compound `O=C(O)Cc1nn(Cc2nc3c(Cl)ccc(Cl)c3s2)c(=O)c2ccccc12` yielded an inhibition in vivo at 25 mg/kg in data set [14] (dose 25 mg/kg, route oral) of 65%. Further, the IC50 in [12] is 20 nM.
